One data set has as its target Integrin alpha-4/beta-1 (Homo sapiens, UniProt P05556+P13612). The experiment in a line: Inhibition of binding of alpha4beta1 integrin receptor expressed in human Ramos cells to immobilized VCAM1. The data set is classed as cell-based.
A short description of data set [1]: Oral bioavailability in rat at 30 mg/kg, po and 3 mg/kg, iv. The data set is classed as ADME, organism-based. The following applies: in vivo. The essentials:
(§1)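 Rats were given 3 mg/kg iv or 30 mg/kg by oral gavage (oral vehicle 10% PEG 400 in PBS, pH 7.0-7.5). Heparinized blood was sampled after dosing and the plasma stored at -70 °C. Analysis was by LC-MS-MS with multiple reaction monitoring, using plasma calibration standards of 0.01-10 µM (LOQ 0.01 µM). For ester prodrugs, the parent acid was quantified. AUC was taken after oral dosing and t1/2 after iv dosing.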

A short description of data set [2]: AUC in rat at 30 mg/kg, po. The data set is classed as ADME, organism-based. Also on record: dose 30 mg/kg, route oral. The following applies: plasma. In a few lines:
as §1

Data set [3] can be described thus: Half life in rat at 3 mg/kg, iv. The following applies: in vivo. It counts as ADME, organism-based. Also on record: dose 3 mg/kg, route intravenous. The essentials: as §1
A further data set deals with T1, Integrin alpha-4/beta-7 (Homo sapiens, UniProt P13612+P26010).
T1 sequence (P13612 whole entry): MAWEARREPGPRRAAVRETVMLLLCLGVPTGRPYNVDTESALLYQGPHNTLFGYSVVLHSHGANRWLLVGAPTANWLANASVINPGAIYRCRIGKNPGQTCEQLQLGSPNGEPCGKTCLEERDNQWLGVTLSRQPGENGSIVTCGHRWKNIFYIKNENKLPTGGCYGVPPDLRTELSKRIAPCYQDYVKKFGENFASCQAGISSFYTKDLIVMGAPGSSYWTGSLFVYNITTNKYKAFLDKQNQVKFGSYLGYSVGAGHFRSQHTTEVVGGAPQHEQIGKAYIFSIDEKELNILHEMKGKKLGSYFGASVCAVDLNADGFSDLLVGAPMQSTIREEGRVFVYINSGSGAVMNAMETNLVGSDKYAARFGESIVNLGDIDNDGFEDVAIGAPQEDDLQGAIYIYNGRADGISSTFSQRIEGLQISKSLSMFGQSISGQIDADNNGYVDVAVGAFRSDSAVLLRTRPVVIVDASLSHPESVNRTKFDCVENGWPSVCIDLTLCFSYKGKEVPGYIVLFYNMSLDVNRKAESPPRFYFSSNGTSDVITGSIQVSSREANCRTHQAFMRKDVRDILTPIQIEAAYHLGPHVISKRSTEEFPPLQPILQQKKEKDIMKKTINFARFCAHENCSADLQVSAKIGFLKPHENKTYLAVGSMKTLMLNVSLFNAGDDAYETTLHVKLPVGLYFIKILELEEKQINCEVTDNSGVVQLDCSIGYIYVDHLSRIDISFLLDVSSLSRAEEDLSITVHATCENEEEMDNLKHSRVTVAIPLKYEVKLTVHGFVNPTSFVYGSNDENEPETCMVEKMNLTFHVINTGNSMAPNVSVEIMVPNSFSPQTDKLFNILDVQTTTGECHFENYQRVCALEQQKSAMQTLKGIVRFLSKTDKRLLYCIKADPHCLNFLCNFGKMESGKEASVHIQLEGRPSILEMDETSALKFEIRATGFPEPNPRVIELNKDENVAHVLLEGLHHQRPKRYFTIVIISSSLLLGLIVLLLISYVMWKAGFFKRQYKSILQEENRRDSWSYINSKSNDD
T1 sequence (P26010 whole entry): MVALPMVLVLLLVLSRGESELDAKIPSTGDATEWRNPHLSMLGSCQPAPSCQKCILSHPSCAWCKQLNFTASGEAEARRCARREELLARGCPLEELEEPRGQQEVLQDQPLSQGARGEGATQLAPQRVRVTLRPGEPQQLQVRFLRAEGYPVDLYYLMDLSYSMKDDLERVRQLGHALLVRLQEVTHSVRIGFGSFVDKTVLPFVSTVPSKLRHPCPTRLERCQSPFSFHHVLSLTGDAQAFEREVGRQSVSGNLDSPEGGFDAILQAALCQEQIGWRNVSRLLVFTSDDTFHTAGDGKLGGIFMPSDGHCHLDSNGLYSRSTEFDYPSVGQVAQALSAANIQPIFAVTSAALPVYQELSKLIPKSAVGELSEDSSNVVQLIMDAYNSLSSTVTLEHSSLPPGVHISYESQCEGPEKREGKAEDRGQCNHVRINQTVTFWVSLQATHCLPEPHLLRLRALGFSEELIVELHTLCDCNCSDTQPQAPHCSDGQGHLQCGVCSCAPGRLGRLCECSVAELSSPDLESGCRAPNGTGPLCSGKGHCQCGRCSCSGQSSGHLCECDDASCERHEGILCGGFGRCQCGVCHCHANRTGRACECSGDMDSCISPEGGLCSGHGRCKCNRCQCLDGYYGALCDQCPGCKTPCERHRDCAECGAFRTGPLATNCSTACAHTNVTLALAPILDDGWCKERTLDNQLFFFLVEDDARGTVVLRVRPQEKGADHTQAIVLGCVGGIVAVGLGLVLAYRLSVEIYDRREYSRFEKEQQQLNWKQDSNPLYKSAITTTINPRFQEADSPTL
The experiment in a line: Inhibition of binding of alpha-4-beta-7 integrin receptor expressed in human K562 cells to immobilized MAdCAM1. The data set is classed as cell-based.

A short description of data set [4]: Volume of distribution in rat at 3 mg/kg, iv. It counts as ADME, organism-based. The following applies: in vivo, read-out: Vdss. Also on record: dose 3 mg/kg, route intravenous. The essentials: as §1
A short description of data set [5]: Clearance in rat at 3 mg/kg, iv. The data set is classed as ADME, organism-based. Also on record: dose 3 mg/kg, route intravenous. The following applies: in vivo. The essentials: as §1
A short description of data set [6]: Inhibition of adhesion of human Ramos cell to TNF-alpha-stimulated HUVEC cells mediated by VCAM1. It counts as functional, cell-based.
The nature of data set [7]: Inhibition of adhesion of human U937 cell to LPS-stimulated HUVEC cells mediated by ICAM1/VCAM1. It counts as functional, cell-based.
A short description of data set [8]: Inhibition of adhesion of human HL60 cell to TNF-alpha-stimulated HUVEC cells mediated by ELAM1. It counts as functional, cell-based.
In a further data set the test system is Mus musculus. The experiment in a line: Inhibition of DSS-induced colitis in mouse at 60 mg/kg, po after 7 days. The data set is classed as functional. The following applies: 168 h. The essentials:
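Female Balb/c mice, 11-14 weeks old (n = 10/group), drank 5% DSS in tap water ad libitum for 7 days, freshly changed daily. Oral gavage at 60 mg/kg in 10% PEG 400 in D5W, or vehicle alone, began on the day of induction and continued twice daily for 7 days. Colons were then dissected. The macroscopic score combined colon shrinkage, stool consistency and colon damage.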

Integrin alpha-4/beta-1, sequence (P05556 whole entry, one chain of several): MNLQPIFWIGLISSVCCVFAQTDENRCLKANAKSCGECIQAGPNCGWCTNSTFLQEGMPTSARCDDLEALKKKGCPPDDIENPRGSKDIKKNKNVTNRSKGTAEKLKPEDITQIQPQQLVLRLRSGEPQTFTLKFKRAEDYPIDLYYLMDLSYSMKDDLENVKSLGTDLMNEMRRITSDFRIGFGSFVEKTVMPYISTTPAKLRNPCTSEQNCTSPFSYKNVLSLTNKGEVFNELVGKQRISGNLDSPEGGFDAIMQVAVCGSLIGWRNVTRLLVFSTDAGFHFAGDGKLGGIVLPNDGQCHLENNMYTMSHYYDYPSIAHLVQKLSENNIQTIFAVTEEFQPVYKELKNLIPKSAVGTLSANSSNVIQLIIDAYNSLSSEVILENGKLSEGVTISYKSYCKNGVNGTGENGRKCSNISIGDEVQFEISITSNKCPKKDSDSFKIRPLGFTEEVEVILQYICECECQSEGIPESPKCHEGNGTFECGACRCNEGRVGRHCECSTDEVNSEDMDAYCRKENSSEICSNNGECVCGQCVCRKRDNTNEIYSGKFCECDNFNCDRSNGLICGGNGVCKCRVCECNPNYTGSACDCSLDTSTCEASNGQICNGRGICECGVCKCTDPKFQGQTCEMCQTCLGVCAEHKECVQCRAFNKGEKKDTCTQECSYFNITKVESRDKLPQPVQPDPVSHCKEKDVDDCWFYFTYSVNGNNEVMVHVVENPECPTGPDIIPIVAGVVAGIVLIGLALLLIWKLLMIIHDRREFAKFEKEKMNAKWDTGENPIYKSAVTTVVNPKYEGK

Usually IC50 stands for the concentration that gives 50% inhibition. A high value points to weaker potency. `CCCN(C(=O)N[C@@H](Cc1ccc(-c2c(OC)cnn(C)c2=O)cc1)C(=O)O)c1ccccc1` displayed a half-maximal inhibitory concentration (IC50) on Integrin alpha-4/beta-1 of more than 5 µM.

By bioavailability is commonly meant dose-corrected exposure relative to a reference, in per cent. The AUC is concentration integrated over time. Low readings indicate low exposure, high ones high exposure. By half-life is commonly meant how long it takes for the measured level to halve. Read a low half-life as fast loss. `COc1cnn(C)c(=O)c1-c1ccc(C[C@H](NC(=O)N(C)CC(C)C)C(=O)OCCO)cc1` registered a bioavailability in data set [1] of 14%. The same compound returned an AUC in data set [2] of 47000 nM·h. In addition, the half-life in data set [3] was 24 min.

`Cn1ncc(OCCN2CCOCC2)c(-c2ccc(C[C@H](NC(=O)c3c(Cl)cccc3Cl)C(=O)O)cc2)c1=O`: the IC50 at Integrin alpha-4/beta-1 was 0.066 µM.

In data set [1], `COc1cnn(C)c(=O)c1-c1ccc(C[C@H](NC(=O)c2c(Cl)cccc2Cl)C(=O)OCCO)cc1` yielded a bioavailability of 7%. The compound further displayed an AUC in data set [2] of 3300 nM·h. The compound also gave a half-life in data set [3] of 60 min.

As for `Cn1ncc(N2CCCC2)c(-c2ccc(C[C@H](NC(=O)c3c(Cl)cccc3Cl)C(=O)O)cc2)c1=O`, at Integrin alpha-4/beta-1, the IC50 stood at 0.11 µM.

On Integrin alpha-4/beta-1, `COC(=O)N[C@@H](Cc1ccc(-c2c(OC)cnn(C)c2=O)cc1)C(=O)O` showed an IC50 of more than 5 µM.

As for `Cn1ncc(OC(F)F)c(-c2ccc(C[C@H](NC(=O)c3c(Cl)cccc3Cl)C(=O)O)cc2)c1=O`, the IC50 at Integrin alpha-4/beta-7 was found to be 0.008 µM; at Integrin alpha-4/beta-1, 0.28 µM.

Broadly, the clearance is the volume of plasma or blood freed of the substance per unit of time. High values mean efficient removal, low ones inefficient removal. Compound `COc1cnn(C)c(=O)c1-c1ccc(C[C@H](NC(=O)N(C)CC(C)C)C(=O)O)cc1` had a bioavailability in data set [1] of 3%. Besides, the Vd in data set [4] was 0.19 L/kg. Moreover, in data set [2], the area under the curve (AUC) turned out to be 5200 nM·h. The compound further had a clearance in [5] of 0.468 L/h/kg. At Integrin alpha-4/beta-1, this compound gave a half-maximal inhibitory concentration (IC50) of 1.8 µM. Besides, the half-life in data set [3] is 54 min.

Take `COc1cnn(C)c(=O)c1-c1ccc(C[C@H](NC(=O)c2c(Cl)cccc2Cl)C(=O)O)cc1`: the bioavailability in [1] stood at 1%. In addition, the IC50 is 0.043 µM in [6], 0.014 µM in [7] and less than 0.005 µM in data set [8]. The Vd in [4] was 0.4 L/kg. The same compound showed an AUC in data set [2] of 500 nM·h. Also, in data set [5], the clearance is 1.32 L/h/kg. In addition, in [3], the half-life is 12 min.

Compound `Cn1ncc(OC2CCCCC2)c(-c2ccc(C[C@H](NC(=O)c3c(Cl)cccc3Cl)C(=O)O)cc2)c1=O` gave a 50% inhibitory concentration (IC50) on Integrin alpha-4/beta-1 of 0.15 µM.

Consider `COc1cnn(C)c(=O)c1-c1ccc(C[C@H](NC(=O)OC(C)(C)C)C(=O)O)cc1`, for which the half-inhibitory concentration (IC50) at Integrin alpha-4/beta-1 is more than 5 µM.

For the compound `COc1cnn(C2CCCCC2)c(=O)c1-c1ccc(C[C@H](NC(=O)c2c(Cl)cccc2Cl)C(=O)O)cc1`, the results for the IC50 on Integrin alpha-4/beta-7 and on Integrin alpha-4/beta-1 were 0.33 µM and more than 5 µM, respectively.

On to `COC(=O)[C@H](Cc1ccc(-c2c(OC)cnn(C)c2=O)cc1)NC(=O)c1c(Cl)cccc1Cl`, for which the bioavailability in data set [1] is 8%. The exposure (AUC) in data set [2] worked out at 1700 nM·h. In data set [3], the half-life is 42 min.

Take `COc1cnn(Cc2ccccc2)c(=O)c1-c1ccc(C[C@H](NC(=O)c2c(Cl)cccc2Cl)C(=O)O)cc1`: the IC50 on Integrin alpha-4/beta-7 came out at 0.1 µM.

On to `CCOc1cnn(C)c(=O)c1-c1ccc(C[C@H](NC(=O)c2c(Cl)cccc2Cl)C(=O)O)cc1`, for which the IC50 stood at 0.002 µM on Integrin alpha-4/beta-7 and 0.17 µM at Integrin alpha-4/beta-1.

In data set [1], `COc1cnn(CCO)c(=O)c1-c1ccc(C[C@H](NC(=O)OC(C)(C)C)C(=O)O)cc1` yielded a bioavailability of 1%. In addition, the IC50 at Integrin alpha-4/beta-7 is 0.11 µM; at Integrin alpha-4/beta-1, more than 5 µM. In data set [4], the Vd came to 0.11 L/kg. The compound further returned an exposure (AUC) in data set [2] of 1600 nM·h. Besides, the clearance in [5] came to 0.36 L/h/kg. For the same compound, the half-life in [3] is 12 min.

`CCOC(=O)[C@H](Cc1ccc(-c2c(OC)cnn(C)c2=O)cc1)NC(=O)c1c(Cl)cccc1Cl` registered a bioavailability in data set [1] of 4%. The same compound had an exposure (AUC) in [2] of 2300 nM·h.

For `COc1cnn(C)c(=O)c1-c1ccc(C[C@H](NC(=O)N(C)C)C(=O)O)cc1`, the IC50 on Integrin alpha-4/beta-7 was 1.5 µM; at Integrin alpha-4/beta-1, more than 5 µM.

Broadly, the inhibition in vivo is the relative decrease from the control value, in per cent. Low values mean a weak effect, high ones a strong effect. Turning to `COc1cnn(CCO)c(=O)c1-c1ccc(C[C@H](NC(=O)OC(C)(C)C)C(=O)OCCO)cc1`, the bioavailability in data set [1] was 31%. The compound also registered an AUC in [2] of 51000 nM·h. Moreover, 60 mg/kg produced 54% inhibition in vivo in the data set on Mus musculus. The compound further had a half-life in data set [3] of 66 min.

On Integrin alpha-4/beta-1, `COc1cnn(CCO)c(=O)c1-c1ccc(C[C@H](NC(=O)c2c(Cl)cccc2Cl)C(=O)O)cc1` showed an IC50 of 0.13 µM.

In turn, `Cn1ncc(O)c(-c2ccc(C[C@H](NC(=O)c3c(Cl)cccc3Cl)C(=O)O)cc2)c1=O` registered an IC50 at Integrin alpha-4/beta-7 of 0.049 µM.

For `COc1cnnc(O)c1-c1ccc(C[C@H](NC(=O)c2c(Cl)cccc2Cl)C(=O)O)cc1`, the IC50 on Integrin alpha-4/beta-1 is 1 µM.

Values taken from ChEMBL document CHEMBL1148523, “Synthesis and biological evaluation of novel pyridazinone-based alpha4 integrin receptor antagonists” (J Med Chem, 2006).
